In the library only some 2% were active in any assay of this set; here they are far more common.
Lipid droplet – modulators of hepatic lipid droplet formation; 0.4% of 240,000 active; inhibition, % at 6.5 µM; AML12 mouse hepatocytes, oleate lipid droplets, BODIPY imaging;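 active = lipid droplet intensity inhibited by at least 50%, with more than 500 cells counted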
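Assay system: AML12 mouse liver cells | Compound: 6.5 µM single-point dosing | Schedule: Overnight exposure | Technique: Fluorescence imaging, 20x objective, two fields per well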
RBBP9 inhibitor – blocks human serine hydrolase RBBP9 | AID 1515 | 0.2% of 220,000 active | recombinant RBBP9, FP-Rh probe fluorescence polarization | inhibition, % at 7.94 µM | O75884;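 active = inhibition above the campaign mean of all tested compounds plus 3 SD, cut at about 14% in these data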
Target sequence (O75884 whole entry, looked up): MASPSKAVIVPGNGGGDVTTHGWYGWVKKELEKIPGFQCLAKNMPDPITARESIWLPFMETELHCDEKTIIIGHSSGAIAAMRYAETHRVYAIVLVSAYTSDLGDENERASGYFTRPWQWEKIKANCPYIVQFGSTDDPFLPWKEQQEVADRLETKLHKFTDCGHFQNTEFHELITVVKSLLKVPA
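System: RBBP9 protein | Quantity: 2.5 µM RBBP9 dispensing solution, before mixing | Reagent: FP-Rh probe, 375 nM dispensing solution | Timing: Enzyme-compound preincubation 30 min, then probe labeling 45 min, 25 °C | Measured by: Fluorescence polarization | Read-out: % inhibition | Replication: One well per compound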
TNF necrop inh – blocks TNF-alpha induced death of Jurkat FADD-/- cells; AID 463075; activation (protection from cell death), % at 10 µM; 0.068% of 220,000 active; Jurkat FADD-/- TNF necroptosis rescue, ATP luminescence, 24 h; 0 = TNF only, 100 = no-TNF cells;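 active = activation, meaning protection from cell death, of at least 50% relative to plate controls; inactive = activation below 50%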;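 also: necroptosis triggered by 40 ng/mL TNF-alpha added together with compound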
Tb hexokinase – T. brucei hexokinase 1 inhibition; recombinant TbHK1, G6PDH-coupled NADH A340; inhibition, % at 10 µM; 0.11% of 220,000 active;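 active = inhibition of 50% or more in the single-dose primary screen; inactive = inhibition below 50%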
L929 necroptosis – L929 zVAD cell death inhibition; L929 zVAD necroptosis rescue, ATP luminescence, 24 h; with zVAD 60 µM; viability rescue, % at 10 µM; 0.38% of 220,000 active; AID 1377;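 active = activation, scaled between plate controls, above about 75%, limit read from the data; inactive = activation under that limit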
PfM18AAP inh-1 – PfM18AAP enzyme inhibition. AID 1822. recombinant PfM18AAP, H-Glu-NHMec fluorogenic cleavage. 1.2% of 290,000 active. inhibition, % at 7.35 µM;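 active = inhibition above the campaign mean inhibition over all tested compounds plus 3 SD, cut at about 28% in these data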
PfM18AAP inh-2 – confirmation of Plasmodium falciparum M18 aspartyl aminopeptidase inhibitors; 28% of 2,400 active; AID 2170; recombinant PfM18AAP, H-Glu-NHMec fluorogenic cleavage; shares compounds with PfM18AAP inh-1; inhibition, % at 7.35 µM;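 active = mean inhibition over replicate wells above the hit cutoff set for the earlier primary screen, cut at about 29% in these data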
CTSL1 counter – Cathepsin L (human) inhibition, confirmation. purified cathepsin L1, Z-Leu-Arg-MCA fluorescence. shares compounds with PfM18AAP inh-1. AID 2178. 2,400 tested, under 10 active. inhibition, % at 5.96 µM;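 active = average inhibition across replicates above the hit cutoff set in the earlier primary screen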
Numbers stand for hits; – = inactive; · = no result shown.

SMILES	Lipid droplet	RBBP9 inhibitor	TNF necrop inh	Tb hexokinase	L929 necroptosis	PfM18AAP inh-1	PfM18AAP inh-2	CTSL1 counter
Cc1ccc(S(=O)(=O)CCSc2n[nH]c(=O)n2-c2ccccc2)cc1	–	–	–	–	–	–	·	·
O=S(=O)(O)c1cc(O)c2c(O)c(N=Nc3cc(Cl)ccc3O)c(S(=O)(=O)O)cc2c1	–	·	·	·	·	45	29	–
CCCCCc1cc(=O)oc2c(C(CCN3CCCC(C)C3)c3cc(OC)c(OC)c(OC)c3)c(OC)cc(OC)c12 (stereo unspecified)	–	·	–	–	–	·	·	·
Cc1ccc(-n2nc3c(c2NC(=O)c2ccc(F)c(F)c2)CS(=O)(=O)C3)cc1	–	·	·	·	·	–	·	·
O=C(Nc1ccccc1C(=O)O)c1ncn[nH]1	·	–	–	–	–	76.5	58.0	–
COC(=O)[C@@]1(Cc2ccc(F)cc2)[C@H]2c3cc(C(=O)N4CCCC4)n(CCc4ccc(O)c(O)c4)c3C[C@H]2CN1C(=O)c1ccccc1	–	–	–	–	–	75	49	–
CCOC(=O)/C(C#N)=C/c1c(N2CCN(CC)CC2)nc2c(C)cccn2c1=O	–	·	·	·	·	–	·	·
Cn1cc(Cl)c(-c2n[nH]c(=S)n2-c2ccccc2)n1	–	–	–	–	–	–	·	·
COC(=O)c1cc(C)sc1NC(=O)CSc1ncccn1	–	·	·	·	·	–	·	·
COc1ccc(/C(C)=N/Nc2nncc3ccccc23)cc1	–	·	·	·	·	–	·	·
Cc1ccc(-c2n[nH]c(=S)n2/N=C/c2ccc(C(=O)O)cc2)cc1	·	·	·	·	·	36	–	–
Cc1ccc2[nH]c(=O)c(CN(Cc3ccc4c(c3)OCO4)Cc3nnnn3Cc3ccco3)cc2c1	–	–	–	–	–	–	·	·
CCC(CC)c1nc(C(N)=O)c2[nH]c(=O)n(-c3ccc(OC)c(OC)c3)c2n1	–	·	·	·	·	–	·	·
Cc1sc(-n2c(C)cc(/C=N/n3cnnc3)c2C)c(C#N)c1C	·	–	–	–	–	36	–	–
O=c1cc(CN2CCN(Cc3ccccc3)CC2)c2ccc(O)c(O)c2o1	·	·	·	·	·	48	–	–
COCCOC(=O)c1c(C)n(C)c2ccc(OC(=O)c3c(OC)cccc3OC)cc12	–	·	·	·	·	36	–	–
O=C(NC(=S)Nn1cnnc1)c1cccc(Br)c1	–	–	–	–	–	69	87	–
COc1cccc2c(SCC(=O)N/N=C/c3ccc(O)c(O)c3)cc(C)nc12	–	–	–	–	–	66	63	–
COc1cc(C(c2c(C)[nH][nH]c2=O)c2c(C)[nH][nH]c2=O)cc(Br)c1OC	–	·	·	·	·	38	–	–
CC(C)(C)c1nn2cnnc2n(/N=C/c2ccc(O)cc2)c1=O	–	–	–	–	–	–	·	·
N#Cc1c(N)sc2c1CCCCCC2	·	–	–	–	–	43	–	–
CCOC(=O)c1c(C2COc3ccccc3O2)csc1N (stereo unspecified)	·	–	–	–	–	60	–	–
COc1cc(OC)cc(-c2nnc(NC(=O)c3ccc4c(c3)OCCO4)o2)c1	–	·	·	·	·	–	·	·
Nc1nc(-c2cc(O)ccc2[N+](=O)[O-])cc(-c2ccccc2)c1[N+](=O)[O-]	–	·	·	·	·	46	–	–
Cc1nnc(NC(=O)c2cc3ccccc3o2)s1	–	·	·	·	·	–	·	·
SMILES	Lipid droplet	RBBP9 inhibitor	TNF necrop inh	Tb hexokinase	L929 necroptosis	PfM18AAP inh-1	PfM18AAP inh-2	CTSL1 counter
COc1ccc(O)c(C(=O)C2c3ccccc3C(=O)N2c2ccc(C)cc2)c1 (stereo unspecified)	–	–	–	–	–	40	–	–
COc1cc(OC)cc(C(=O)n2cnnc2N)c1	–	–	–	–	–	53	49	–
Cc1ccc(C(=O)OCC(=O)Nc2cc(F)ccc2F)cc1NC(=O)c1ccco1	–	–	–	–	–	–	·	·
O=C(O)COc1ccc(Br)cc1/C=N\Nc1ccccn1	–	·	·	·	·	–	·	·
CCN(CC)c1cc(CS(=O)c2ccccc2)nc(-c2ccccc2)n1 (stereo unspecified)	·	–	–	–	–	–	·	·
CC(=O)N/C(=C/c1ccc([N+](=O)[O-])cc1)C(=O)O	–	–	–	–	–	32	–	–
Cn1ccnc1C(=O)c1cc(SCC(=O)NC2CC2)nc2ccccc12	–	–	–	–	–	–	·	·
Cc1cc(C)cc(OCC(=O)NNC(=O)CN2C(=O)c3ccccc3C2=O)c1	–	–	–	–	–	–	·	·
